This is a sample that favours compounds with a hit; in the whole collection about 4.9% have one here.
STAT1 act = activators of IFN-gamma induced STAT1 signaling; NIH 3T3 STAT1-luciferase reporter, luminescence; 100% = IFN-gamma alone, no compound; activation (% of control), % at 5.5 µM; hit rate 2.6% among 200,000;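 active = activation above the screen-wide mean activation plus 3 SD, cut at about 130% in these data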
STAT3 inh = STAT3 signaling inhibition | U3A cells, IL-6 STAT3-luciferase reporter, luminescence; host cell line lacks STAT1 | inhibition, % at 5.5 µM | hit rate 0.89% among 190,000;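 active = inhibition above the mean inhibition across all screened compounds plus 3 SD, cut at about 44% in these data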
STAT1 blocker = reduces IFN-gamma driven STAT1 reporter signal. NIH 3T3 STAT1-luciferase reporter, luminescence. inhibition, % at 5.5 µM. hit rate 0.35% among 200,000. AID 920;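 active = inhibition above a set limit, the mean inhibition across all tested compounds plus 3 SD, cut at about 34% in these data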
STAT3 act = increases IL-6 driven STAT3 reporter signal; U3A cells, IL-6 STAT3-luciferase reporter, luminescence; 100% = signal with IL-6 EC80 alone; activation (% of control), % at 5.6 µM; hit rate 0.91% among 190,000;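 active = activation above the screen-wide mean of compound activation plus 3 SD, cut at about 130% in these data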
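Material: STAT3-luciferase reporter U3A cells; Probe or stimulus: IL-6 (33 ng/mL); Incubation: compound pre-incubation 1 h before IL-6, then 6 h stimulation at 37 °C; Technique: luminescence from STAT3-driven luciferase reporter; Evaluation: % activation versus median of IL-6-stimulated wells; Controls: IL-6-only high control.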
NF-kB expr up = NF-kB expression increase, human neuronal cells. NF-kB reporter expression; stronger effect = higher value. fold change at 12.5 µM. hit rate 1.6% among 190,000. AID 1239; in the data active = fold change above about 3.3
APP 5'UTR act = APP 5'UTR luciferase reporter activation; SH-SY5Y APP 5'UTR luciferase reporter, luminescence; zero percent = DMSO vehicle wells; activation, % at 2 µM; hit rate 1% among 190,000; AID 1276;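 active = activation above a set limit, based on mean plus 3 SD of controls, cut at about 140% in these data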
Numbers stand for hits; 0 = inactive; - = not tested or not shown.

SMILES | STAT1 act | STAT3 inh | STAT1 blocker | STAT3 act | NF-kB expr up | APP 5'UTR act
C=CCn1nnnc1-c1cc(Cl)cc(Cl)c1 | 0 | 0 | 0 | 0 | 0 | 0
N#Cc1ccc(Oc2ccc(NC(=O)C3CC=CCC3C(=O)O)cc2)cc1 (stereo not given) | 0 | 0 | 0 | 0 | 0 | 0
Clc1cccc(-c2nc(-c3ccccn3)no2)c1 | 0 | 81 | 54 | 0 | 0 | 0
O=C(NNC(=O)C1CC(c2cccs2)=NO1)NC1CCCCC1 (stereo not given) | 0 | 0 | 0 | 0 | 0 | 0
OC(COc1ccc2ccccc2c1Cl)CN1CCOCC1 (stereo not given) | 134 | 0 | 0 | 0 | 0 | 0
CCc1ccc(NC(=O)c2cc(CC(C)C)on2)cc1 | 0 | 0 | 0 | 0 | 0 | 0
Cc1ccc(-c2cc(C(=O)N/N=C\c3cnn(C)c3C)c3ccccc3n2)cc1C | 0 | 0 | 0 | 0 | 0 | 0
Cc1ccc(S(=O)(=O)N2CCN(C(=O)c3cc(=O)c4ccccc4o3)CC2)cc1 | 0 | 0 | 0 | 0 | 0 | 0
Cc1ccc(-c2cn3cccc(C)c3n2)cc1 | 0 | 0 | 0 | 0 | 7.72 | 154.4
COc1ccc(-c2nnnn2-c2ccc(F)cc2F)cc1 | 0 | 0 | 0 | 0 | 3.9 | 0
Cc1c(NC(=O)c2ncn[nH]2)cccc1-c1nc2ccccc2s1 | 0 | 0 | 0 | 0 | 0 | 0
COc1ccc(C(=O)CN2C(=O)NC3(CCCCC3)C2=O)cc1OC | 0 | 0 | 0 | 0 | 0 | 0
Cc1nnc(NC(=O)CSc2ccc(-c3ccccn3)nn2)s1 | 0 | 0 | 0 | 0 | 0 | 0
COC(=O)c1ccc2nc(Nc3nc4ccc(F)cc4s3)sc2c1 | 0 | 92 | 64 | 0 | 0 | 0
O=c1sc2ccccc2n1CCOc1ccccc1 | 142 | 0 | 0 | 0 | 0 | 0
Cc1ccc(OCCCC(=O)Nc2ccc(Br)cc2)cc1 | 0 | 0 | 0 | 0 | 0 | 0
Cc1nn2cc(-c3ccc(N)cc3)nc2s1 | 139.0 | 0 | 0 | 0 | 0 | 0
Cc1ccc(C)c(S(=O)(=O)NC(C)C(=O)Nc2ccc(-c3nc4ccccc4s3)cc2)c1 (stereo not given) | 131.4 | 0 | 0 | 0 | 0 | 0
Cc1cc(O)c(NC(=O)c2cc([N+](=O)[O-])ccc2Cl)cc1C | 0 | 0 | 0 | 134 | 0 | 0
CN1CCN(C(=S)Nc2ccc(S(N)(=O)=O)cc2)CC1 | 0 | 0 | 0 | 0 | 0 | 0
CCSc1nnc(NC(=O)[C@@H](NC(=O)c2cc(OC)cc(OC)c2)C(C)C)s1 | 0 | 0 | 0 | 0 | 0 | 0
CN(C)c1ccnc(N(Cc2ccccc2)Cc2ccccc2)c1C#N | 0 | 0 | 0 | 0 | 0 | 0
COc1ccc(OC)c(NC(=O)c2ccccc2N(Cc2ccccc2)S(C)(=O)=O)c1 | 0 | 0 | 0 | 0 | 0 | 0
O=C(Nc1cc(S(=O)(=O)N2CCCCC2)ccc1O)c1ccccc1NS(=O)(=O)c1ccc(F)cc1 | 0 | 0 | 0 | 0 | 0 | 0
N#Cc1c(NC(=O)c2cnccn2)sc2c1CCCC2 | 140.0 | 0 | 0 | 0 | 0 | 0
SMILES | STAT1 act | STAT3 inh | STAT1 blocker | STAT3 act | NF-kB expr up | APP 5'UTR act
C/C(CCc1ccccc1)=N/NC(=O)C(=O)NC(C)c1ccccc1 (stereo not given) | 0 | 0 | 0 | 0 | 0 | 0
CSc1nc2ccc(NC(=O)CSc3nnc(N)s3)cc2s1 | 0 | 0 | 0 | 0 | 0 | 0
Cc1ccc2nc(-c3ccc(NC(=S)NC4CC(C)(C)NC(C)(C)C4)cc3)sc2c1 | 135.0 | 0 | 0 | 0 | 0 | 167.8
CCN=C1NN=C(c2ccc(C)cc2)CS1 | 0 | 66 | 0 | 0 | 0 | 0
CN(C)/C=N/C(=S)Nc1ccc(Cl)cc1Cl | 131.8 | 0 | 0 | 0 | 0 | 0
COc1cccc(C(=O)Nc2nc(-c3ccc(S(=O)(=O)N4CCOCC4)cc3)cs2)c1 | 0 | 48 | 47 | 0 | 0 | 0
NS(=O)(=O)c1ccc(CCNC(=O)Nc2ccc(Cl)c(Cl)c2)cc1 | 0 | 0 | 0 | 0 | 0 | -
CC(C)c1ccc2oc(-c3ccc(NC(=O)c4ncn[nH]4)cc3)nc2c1 | 136 | 0 | 0 | 0 | 0 | 0
Cc1cccc(NC(=O)Cn2nnc3ccccc32)c1 | 130.5 | 0 | 0 | 0 | 0 | 0
CN(C)/C=N/S(=O)(=O)c1cccn1-c1ncc(C(F)(F)F)cc1Cl | 0 | 0 | 0 | 0 | 0 | 0
CC(C)N1CCC2(CC1)N=C(c1ccc3c(c1)OCO3)CC(c1cc(Cl)ccc1O)N2 (stereo not given) | 0 | 0 | 0 | 0 | 4.7 | 0
c1ccc(Nc2nc(-c3cccnc3)cs2)nc1 | 144 | 0 | 0 | 0 | 5 | 194
Cc1csc(NC(=O)c2cc3c(s2)CCCCC3)n1 | 0 | 97 | 68 | 0 | 0 | 0
CCOC(=O)c1sc(NC(=O)c2ccccc2OC)nc1C | 146 | 0 | 0 | 0 | 8 | 153
CC1(C)CC(NC(=O)CCc2nnc(CCCCc3ccccc3)o2)CCO1 (stereo not given) | 0 | 0 | 0 | 0 | 0 | 0
Cc1cc(C(=O)COC(=O)c2cc(O)c3ccccc3c2O)c(C)n1CC1CCCO1 (stereo not given) | 0 | 0 | 0 | 146 | 0 | 0
Cc1ccc(C2=NNC(c3ccc(Cl)cc3)=Nc3ccccc32)o1 | 0 | 0 | 0 | 0 | 0 | -
NC(=O)c1ccccc1N/C=C/C(=O)c1cccs1 | 138 | 0 | 0 | 0 | 5.4 | -
Cc1ccc2c(c1)CCCN2C(=O)c1cc2ccccc2oc1=O | 0 | 0 | 0 | 0 | 0 | 0
COc1cc(NC(=S)NN2CCN(C)CC2)cc(OC)c1 | 0 | 0 | 0 | 0 | 0 | 0
Cc1cc2nc(-c3ccc(SCc4ccccn4)nc3)[nH]c2cc1C | 135 | 0 | 0 | 0 | 0 | 0
O=c1cc(-c2cccs2)oc2ccc(Cl)cc12 | 147 | 0 | 0 | 0 | 0 | 0
O=C(Nc1ccc(Cl)cc1Cl)C1=Cc2ccccc2OC1 | 141 | 0 | 0 | 0 | 5.9 | 221
CCOc1ccc(/C=N/n2c(SC)nnc2-c2ccccc2)cc1OCC | 0 | 0 | 0 | 0 | 5.5 | 0
O=C(/C=C/c1ccc(Cl)cc1)NCc1ccco1 | 0 | 0 | 0 | 0 | 0 | 0
SMILES | STAT1 act | STAT3 inh | STAT1 blocker | STAT3 act | NF-kB expr up | APP 5'UTR act
Clc1ncnc2scc(-c3ccc(Br)cc3)c12 | 0 | 0 | 0 | 0 | 0 | 0
CCOC(=O)c1c(C)c(C(=O)Nc2ccc3c(c2)OCO3)c(C)n1C | 0 | 0 | 0 | 0 | 0 | 0
CC(C)c1ccc(N(CC(=O)NCCSC(C)(C)C)S(C)(=O)=O)cc1 | 0 | 0 | 0 | 0 | 0 | 0
O=C(c1ccccc1)c1c[nH]c(C(=O)NCCCn2ccnc2)c1 | 0 | 0 | 0 | 0 | 0 | 0
Cc1ccc(OCCCC(=O)Nc2nc3ccccc3[nH]2)cc1 | 0 | 0 | 0 | 0 | 0 | 0
O=C(OCc1cn(-c2ccc(Cl)c(Cl)c2)nn1)c1ccccc1 | 0 | 0 | 0 | 0 | 0 | 0
CC1=CC(=O)C=C(C)C1=NOS(=O)(=O)c1ccccc1 | 0 | 0 | 0 | 0 | 3.96 | 0
CCCCc1ccc(NC(=O)C(C)CC)cc1 (stereo not given) | 0 | 0 | 0 | 0 | 0 | 0
NC1=NN=C(c2ccc3c(c2)OCCO3)CS1 | 0 | 66 | 49 | 0 | 0 | 0
C=CCn1c(SCc2c(C)noc2C)nc2ccccc2c1=O | 0 | 0 | 0 | 0 | 3.4 | 0
Nc1nc2c(s1)CCc1c-2cnn1-c1ccccc1 | 155 | 0 | 0 | 0 | 3.4 | 138
O=C(Cc1cccs1)Nc1nc2c(ccc3ccccc32)s1 | 0 | 0 | 0 | 159 | 0 | 0
CCN(CC)C(=O)c1cc(-c2ccc(Br)cc2)on1 | 147 | 0 | 0 | 0 | 3.3 | 0

From PubChem BioAssay
